# Screening results: PubChem BioAssay, The Scripps Research Institute Molecular Screening Center
# This is a sample that favours compounds with a hit; in the whole collection about 1.6% have one here.
# TCR-CD3 inh: inhibitors of human TCR-CD3 interaction, primary screen, biochemical, fluorescence, TAMRA-labeled TCR probe. inhibition, % at 9.4 µM. AID 651800, 2012. T-cell receptor (TCR). 360,000 compounds, 0.37% hits; in the data active = inhibition above about 19%;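 also: recombinant mutant TCR 2C K166C tagged with TAMRA read by polarization; 0% = receptor in buffer alone and 100% = receptor with positive control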
# DAGLB inhibitor: DAGLB lipase inhibitors, primary screen, biochemical, fluorescence, HTS; inhibition, % at 5.17 µM; HEK293T DAGLB membrane lysate, EnzChek fluorogenic substrate; Diacylglycerol lipase-beta (Homo sapiens), Q8NCG7; 340,000 compounds, 0.059% hits; AID 504411, 2011; in the data active = inhibition above about 34%;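 also: 0% = enzyme with vehicle and 100% = wells lacking enzyme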
# HTRA1 inhibitor: HTRA1 serine protease inhibitors, primary screen, biochemical, fluorescence polarization, HTS; Q92743; recombinant HTRA1, FP-rhodamine activity-based probe; inhibition, % at 5.96 µM; 340,000 compounds, 0.5% hits; AID 504803, 2011; in the data active = inhibition above about 36%;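 also: 0% = enzyme with DMSO and 100% = wells lacking enzyme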
# mABHD4 FP: ABHD4 inhibitors, primary screen, biochemical, fluorescence polarization, mouse; AID 720543, 2013; purified mABHD4, FP-Rh probe fluorescence polarization; (Lyso)-N-acylphosphatidylethanolamine lipase (Mus musculus), Q8VD66; 370,000 compounds, 0.54% hits; inhibition, % at 8.92 µM;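 active = inhibition exceeding the mean over every tested compound plus 3 SD, cut at about 30% in these data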;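 also: 0% = plate median of compound wells and 100% = S159A mutant with DMSO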
#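 Assay system: wild-type mouse ABHD4 protein; compound: single nominal dose of 8.92 µM, 0.89% DMSO final; schedule: 45 min + 60 min at 25 °C; measured by: FP readout, ex 525 nm / em 598 nm; evaluation: % inhibition of FP-Rh probe binding versus controls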
# SIAE inh: human SIAE inhibitors, primary screen, biochemical, fluorescence polarization, FP-Rh probe, 1536-well HTS; 370,000 compounds, 0.69% hits; inhibition, % at 9.66 µM; AID 1053197, 2014; SIAE FP-Rh probe binding;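 active = inhibition above a cutoff: mean of compounds within the control limits plus 3 SD of those, cut at about 17% in these data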;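 also: 0% = plate median of compound wells and 100% = probe without SIAE protein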
# Target sequence (Q9HAT2 whole entry, looked up): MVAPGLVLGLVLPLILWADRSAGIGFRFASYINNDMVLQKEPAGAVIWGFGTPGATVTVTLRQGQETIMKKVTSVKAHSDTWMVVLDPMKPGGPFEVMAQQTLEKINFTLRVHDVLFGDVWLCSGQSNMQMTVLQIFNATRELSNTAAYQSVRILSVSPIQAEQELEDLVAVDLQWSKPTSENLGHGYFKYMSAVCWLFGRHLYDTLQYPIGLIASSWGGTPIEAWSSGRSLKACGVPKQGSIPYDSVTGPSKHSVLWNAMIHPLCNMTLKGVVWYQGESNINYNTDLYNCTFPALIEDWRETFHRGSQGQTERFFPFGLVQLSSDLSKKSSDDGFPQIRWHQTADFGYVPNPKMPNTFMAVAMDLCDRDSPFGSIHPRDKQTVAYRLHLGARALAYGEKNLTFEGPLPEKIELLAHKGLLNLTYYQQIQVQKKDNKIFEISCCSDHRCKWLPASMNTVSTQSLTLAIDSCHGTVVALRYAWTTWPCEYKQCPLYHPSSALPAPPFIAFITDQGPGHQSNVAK
# HTRA1 conf: HTRA1 protease inhibitors, retest, confirmation, biochemical, fluorescence polarization | shares compounds with HTRA1 inhibitor | recombinant HTRA1, FP-rhodamine activity-based probe | inhibition, % at 5.96 µM | 1,600 compounds, 66% hits | AID 540248, 2011;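 active = mean inhibition over three repeats above a set limit taken from the earlier primary screen, cut at about 37% in these data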;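 also: 0% = HTRA1 with DMSO and 100% = wells lacking HTRA1; inhibitors block probe binding so polarization drops and inhibition rises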
# Active calls of the source: *; · = no result shown.
SMILES,TCR-CD3 inh,DAGLB inhibitor,HTRA1 inhibitor,mABHD4 FP,SIAE inh,HTRA1 conf
COC(=O)CCC(=O)OC1(C)C(=O)C2=CN(c3ccc(OC)cc3)C(c3ccc(OC)cc3)=CC2=C(Br)C1=O (stereo not drawn),·,9,53*,·,·,63*
Cc1cc(C)cc(-n2c(C)c3c(C)nnc(C)c3c2C)c1,5,3,40*,-6,4,12
O=C(/C=C(\Nc1cc(Cl)c(F)c(Cl)c1)c1ccccc1)c1ccccc1,-12,·,·,-4,2,·
O=C(OCc1cn(Cc2cccc(F)c2)nn1)N1CCOCC1,·,·,·,3,8,·
Cc1cccc(Oc2coc3cc(OC(=O)c4cccs4)ccc3c2=O)c1,-6,-3,69*,-11,-14,·
NC(=O)c1cc2c3ccccc3ccn2c1-c1ccccc1,-5,11,42*,-6,6,29
CNc1c(NS(=O)(=O)c2ccc(Cl)s2)c(=O)oc2ccccc12,9,-2,129*,-2,2,14
Cc1ccc(N=Cc2ccc[nH]2)c(O)c1,-12,2,44*,8,-4,21
COc1cccc(-c2ccc3c(c2)[C@@H]2C[C@H]4[C@@H](CN2CC3)[C@H](C)ON4C)c1,1,·,·,1,13,·
COC(=O)C1=C(C)NC(=O)/C1=C\c1cc(C)n(-c2cccc(C)c2)c1C,3,7,52*,22,5,38*
Nc1cccc(S(=O)(=O)N2CCCN(S(=O)(=O)c3ccc4c(c3)OCCO4)CC2)c1,·,·,·,-2,4,·
COC(=O)Cn1cnc2c(NC(=O)c3ccccc3)ncnc21,8,·,·,2,-1,·
CCn1c(=O)n(CC(=O)N2CCOCC2)c(=O)c2ccccc21,·,·,·,4,6,·
COc1cc(C(=O)Oc2c(CN3CCOCC3)cc(Cl)c3cccnc23)cc(OC)c1OC,·,-1,50*,·,·,71*
Cc1cc(C(=O)N/N=C/c2ccc([N+](=O)[O-])s2)c2ccccc2n1,3,2,47*,16,15,29
CC(C)CC(=O)NC(c1cccs1)c1ccc2cccnc2c1O (stereo not drawn),·,21,43*,·,·,38*
O=C(COC(=O)c1ccc2ncsc2c1)NC(=O)NCc1ccccc1,3,2,39*,-23,2,30
CC(C)(C)c1ccc(-c2cn(C[C@H](Cc3ccccc3)n3c(=O)c4ccccc4n3Cc3ccno3)nn2)cc1,·,·,·,-3,-8,·
CC1CCCC(C)N1C(=O)COC(=O)CCC(=O)c1ccc(F)cc1 (stereo not drawn),-2,-7,-3,-4,-6,·
COc1cccc2c1NC(C(=O)O)C1CC=CC21 (stereo not drawn),·,1,62*,·,·,61*
CCOC(=O)C1CCCN(C2=C(NS(=O)(=O)c3ccc(Br)cc3)C(=O)c3ccccc3C2=O)C1 (stereo not drawn),3,23,46*,25,13,62*
O=C(Oc1c(CN2CCOCC2)cc(Cl)c2cccnc12)c1ccccc1Cl,-5,-2,37*,12,16,39*
OCc1ccccc1OCc1ccccc1,0,·,·,5,-10,·
Nc1ncnc(Oc2cccc3cccnc23)c1[N+](=O)[O-],-5,0,40*,-7,-3,34
Oc1cccc2ccc(/C=C/c3ccccc3Br)nc12,-6,-11,52*,-3,-13,45*
SMILES,TCR-CD3 inh,DAGLB inhibitor,HTRA1 inhibitor,mABHD4 FP,SIAE inh,HTRA1 conf
NC(CO)c1csc(Nc2ccc(C(F)(F)F)cn2)n1 (stereo not drawn),0,·,·,-2,-2,·
C[C@@H]1[C@@H](O)C[C@@]2(CC(=O)c3ccccc3O2)O[C@H]1c1ccccc1,·,·,·,1,-3,·
COc1ccc2c(c1)[C@@]1(NCCc3c1[nH]c1ccc(OC)cc31)C(=O)N2,·,·,·,-2,-7,·
Cc1cc(-c2ccccc2)nc(N/N=C/c2ccc(O)cc2O)n1,-2,3,41*,24,14,75*
CCN(Cc1ccccc1)c1ccccc1,3,-3,0,2,3,·
COC(=O)[C@]12C[C@H](CC(=O)N3CCN(C(=O)C4CC4)CC3)C(=O)N(Cc3ccc(Cl)cc3Cl)C1=C[C@H](C1CCCC1)O[C@@H]2C,·,·,·,-4,-2,·
C=CCN1C=C2C(=O)C(C)(OC(=O)CCC(=O)OC)C(=O)C(Br)=C2C=C1c1ccc(OC)cc1 (stereo not drawn),·,4,63*,·,·,43*
COC(=O)[C@]12C[C@H](CC(=O)NCc3ccc(OC)c(OC)c3)C(=O)N(Cc3cccc4ccccc34)C1=C[C@H](COCc1ccccc1)O[C@@H]2C,·,·,·,-11,-4,·
NS(=O)(=O)c1ccc2c(c1)C1C=CCC1C(C1CC=CCC1)N2 (stereo not drawn),1,9,64*,26,10,38*
O=[N+]([O-])c1ccc2c(c1)N([O-])C1(CCCCC1)[N+]2=O,4,·,·,53*,13,·
CCN(CC)C(=O)CC[C@@H]1CC[C@]2(CCCN(S(=O)(=O)c3ccccc3)C2)O1,·,·,·,9,-2,·
Cc1ccc(S(=O)(=O)Nc2c(C)n(C)n(-c3ccccc3)c2=O)cc1C(=O)OC(C)C(=O)c1ccccc1 (stereo not drawn),0,-1,-6,-8,7,·
CCn1c(COc2ccc(C)cc2)nnc1SCc1cccc(C(F)(F)F)c1,·,·,·,-3,6,·
Cc1ccc(NCc2nnc(SCC(=O)O)n2-c2ccc(C)cc2)cc1,-3,1,4,2,3,·
COc1ccc2c(c1)c1ncn(CCN3CCCC3)c(=O)c1n2C,-6,-2,2,-31,4,·
C[C@H]1CN(S(=O)(=O)C(C)(C)C)[C@@H](CCO)/C1=C\CCO,-1,·,·,-6,-8,·
O=C(CSc1nc2nn(-c3ccccc3)c(=O)c-2c2n1CCCCC2)c1ccc(O)c(O)c1,·,12,74*,·,·,97*
CN(C)c1ccc(C=c2c3ccccc3n3c2c2ccccc2[n+]3C)cc1,31*,18,87*,58*,17*,90*
Cc1ccccc1N=Cc1ccc[nH]1,-10,0,1,-5,0,·
CC(=O)c1ccc(NC(=O)c2ccc3nc(-c4ccco4)c(-c4ccco4)nc3c2)cc1,·,11,39*,·,·,·
Oc1c(C(Nc2nc3ccccc3s2)c2ccco2)ccc2cccnc12 (stereo not drawn),6,10,36*,2,1,40*
COC[C@@H](O)[C@H]1OCc2cccc(OC)c2[C@@H]1/C=C/c1ccccc1,·,·,·,-8,-13,·
CN(C)S(=O)(=O)c1ccc2nc(COCc3nc4ccc(S(=O)(=O)N(C)C)cc4[nH]3)[nH]c2c1,·,·,·,0,-12,·
COc1cc(/C=N/NC(=O)c2ccc3nc[nH]c3c2)cc(OC)c1OC(C)=O,3,0,-5,9,0,·
O=C(N[C@H](Cc1ccccc1)C(=O)N1CCN(C(=O)N2CCOCC2)CC1)[C@H]1O[C@@H](n2ccc(=O)[nH]c2=O)[C@H](O)[C@@H]1O,4,·,·,3,-6,·
